As a reminder, the IC50 is the concentration needed to halve the response being measured. What is called MIC is the least concentration at which growth counts as inhibited. Higher therefore signals a less susceptible organism.

Data on 26 compounds can be found in ChEMBL document CHEMBL4480441, “Discovery and development of novel rhodanine derivatives targeting enoyl-acyl carrier protein reductase” (Bioorg Med Chem, 2019).

Each structure is given as a SMILES string. ≈ marks a conversion by molar mass, not a printed value.

Data set [1] has as its target T1, Enoyl-[acyl-carrier-protein] reductase [NADH] (Mycobacterium tuberculosis, UniProt P9WGR1).
T1 sequence (P9WGR1 whole entry): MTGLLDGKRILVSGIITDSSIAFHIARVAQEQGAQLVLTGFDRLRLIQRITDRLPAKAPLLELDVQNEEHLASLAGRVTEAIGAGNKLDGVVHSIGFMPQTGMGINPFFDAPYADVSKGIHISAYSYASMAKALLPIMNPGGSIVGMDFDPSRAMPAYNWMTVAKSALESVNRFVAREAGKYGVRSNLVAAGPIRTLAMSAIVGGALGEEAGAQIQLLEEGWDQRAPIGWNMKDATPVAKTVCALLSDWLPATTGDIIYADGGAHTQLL
The data set can be described thus: Inhibition of recombinant Mycobacterium tuberculosis InhA expressed in Escherichia coli […] pLysS using trans-2-decenoyl-N-acetylcysteamine as substrate by spectrophotometric method.

The subject of data set [2] is Mycobacterium tuberculosis. The data set can be described thus: Antitubercular activity against Mycobacterium tuberculosis measured after 48 hrs by luminescence based serial dilution method. The data set is classed as functional.
The subject of the next data set is Pseudomonas aeruginosa. The experiment in a line: Antimicrobial activity against Pseudomonas aeruginosa […] measured after 48 hrs by p-iodonitrotetrazolium violet dye based serial dilution test. The data set is classed as functional.
Data set [3] can be described thus: Cytotoxicity against HEK293 cells after 48 hrs by MTT assay. The data set is classed as cell-based. Particulars: human, read-out: MIC.
Data set [4] relates to Staphylococcus aureus. The data set can be described thus: Antimicrobial activity against […] Staphylococcus aureus ATCC 29213 measured after 48 hrs. The data set is classed as functional. The note with it: ATCC 29213, 48 h. The method in brief: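 Brucella broth with 10% heat-inactivated horse serum. Inoculum of 1×10^5 bacteria per well, exposed to a range of compound concentrations at 37 °C for 48 h. Absorbance read at 590 nm. Drug-free wells served as growth control and medium-only wells as blank. MIC is the concentration giving 80% growth inhibition.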

In data set [5] the test system is Staphylococcus aureus. The data set can be described thus: Antimicrobial activity against methicillin-sensitive Staphylococcus aureus ATCC 25923 measured after 48 hrs. It is filed as functional. The note with it: ATCC 25923, 48 h. The method in brief:
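Brucella broth with 10% heat-inactivated horse serum. Inoculum of 1×10^5 bacteria per well, exposed to a range of compound concentrations for 48 h at 37 °C. Read as absorbance at 590 nm, with compound-free wells as control and medium-only wells as blank. Percent growth inhibition was calculated, and the concentration giving 80% inhibition was taken as the MIC.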

For data set [6], the target named is T2, 3-oxoacyl-[acyl-carrier-protein] synthase 3 (Escherichia coli, UniProt C3TDZ2).
T2 sequence (C3TDZ2 whole entry): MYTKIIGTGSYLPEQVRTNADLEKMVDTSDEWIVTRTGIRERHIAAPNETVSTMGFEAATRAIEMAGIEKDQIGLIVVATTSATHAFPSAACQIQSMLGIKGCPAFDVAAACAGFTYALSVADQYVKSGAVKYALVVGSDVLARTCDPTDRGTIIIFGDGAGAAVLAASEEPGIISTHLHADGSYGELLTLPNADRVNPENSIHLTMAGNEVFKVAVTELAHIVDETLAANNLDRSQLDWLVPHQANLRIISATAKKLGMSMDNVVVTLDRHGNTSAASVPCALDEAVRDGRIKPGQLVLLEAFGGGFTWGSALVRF
The experiment in a line: Inhibition of Escherichia coli KAS3 expressed in Escherichia coli BL21(DE3).

In the next data set the target is DNA gyrase (Escherichia coli, UniProt P0AES4+P0AES6). The experiment in a line: Inhibition of Escherichia coli DNA gyrase assessed as reduction in enzyme-mediated supercoiling of relaxed pBR322 DNA measured after 60 mins by electrophoresis method. The data set is classed as protein-complex assay.

With `COc1ccc(C(=O)CN2C(=O)/C(=C\c3ccccc3OC)SC2=S)cc1`, in data set [1], the half-maximal inhibitory concentration (IC50) is 16.8 µM. This compound returned an MIC in data set [2] of 9.27 µM (≈ 3.7 µg/mL).

On to `COc1ccccc1/C=C1/SC(=S)N(CC(=O)c2ccccc2)C1=O`, for which, in data set [1], the half-inhibitory concentration (IC50) is 28.1 µM. Also, in data set [2], the MIC was 30.4 µM (≈ 11.2 µg/mL).

Turning to `CC(=O)Nc1ccc(/C=C2/SC(=S)N(CC(=O)c3ccccc3)C2=O)cc1`, in data set [1], the IC50 came out at 11.6 µM. 3.18 µM (≈ 1.26 µg/mL) was the least that counted as inhibitory in data set [2] (MIC).

With `O=C(CN1C(=O)/C(=C\c2ccc(F)cc2)SC1=S)c1ccccc1`, the IC50 in data set [1] was 55 µM. Also, in data set [2], inhibition of growth (MIC) required 57.4 µM (≈ 20.5 µg/mL).

`O=C(CN1C(=O)/C(=C\c2ccc(Cl)cc2)SC1=S)c1ccccc1`: the concentration for half-maximal inhibition (IC50) in data set [1] came out at 50.1 µM. In data set [2], this compound returned an MIC of 48.2 µM (≈ 18 µg/mL).

As to `O=C(CN1C(=O)/C(=C\c2ccccc2)SC1=S)c1ccccc1`, the 50% inhibitory concentration (IC50) in data set [1] worked out at 40.2 µM. For the same compound, in data set [2], the lowest concentration to inhibit growth (MIC) was 32.3 µM (≈ 11 µg/mL).

`O=C(CN1C(=O)/C(=C\c2ccc([N+](=O)[O-])cc2)SC1=S)c1ccccc1`: the 50% inhibitory concentration (IC50) in data set [1] is 43.5 µM. This compound also yielded a minimal inhibitory concentration (MIC) in data set [2] of 36.5 µM (≈ 14 µg/mL).

Turning to `COc1ccc(/C=C2/SC(=S)N(CC(=O)c3ccccc3)C2=O)cc1`, the MIC in the data set with Pseudomonas aeruginosa was 4.83 µM (≈ 1.78 µg/mL); against Staphylococcus aureus [4], 4.15 µM (≈ 1.53 µg/mL); in data set [2], 2.95 µM (≈ 1.09 µg/mL); with Staphylococcus aureus [5], 4.28 µM (≈ 1.58 µg/mL). The MCC at 48 h in data set [3] came out at 167 µM. In data set [1], the 50% inhibitory concentration (IC50) is 8.24 µM.

In the case of `O=C(CN1C(=O)/C(=C\c2ccc(Br)cc2)SC1=S)c1ccccc1`, in data set [1], the IC50 came out at 23.9 µM. The same compound came in with an MIC in data set [2] of 21.1 µM (≈ 8.83 µg/mL).

Consider `COc1cc(/C=C2/SC(=S)N(CC(=O)c3ccccc3)C2=O)cc(OC)c1OC`, for which the values for the half-maximal inhibitory concentration (IC50) (in data set [6]; in data set [1]; at DNA gyrase) were 780 µM, 3.12 µM and greater than 1000 µM, respectively. Further, the minimal inhibitory concentration (MIC) was 5.41 µM (≈ 2.32 µg/mL) against Pseudomonas aeruginosa, 7.2 µM (≈ 3.09 µg/mL) in the data set with Staphylococcus aureus [4], 0.38 µM (≈ 0.163 µg/mL) in data set [2] and 4.61 µM (≈ 1.98 µg/mL) in the data set with Staphylococcus aureus [5]. For the same compound, the MCC at 48 h in data set [3] is greater than 200 µM.

Consider `COc1ccc(C(=O)CN2C(=O)/C(=C\c3ccccc3Cl)SC2=S)cc1`, for which, in data set [1], the IC50 is 15.3 µM. For the same compound, the MIC in data set [2] turned out to be 7.83 µM (≈ 3.16 µg/mL).

On to `COc1ccc(C(=O)CN2C(=O)/C(=C\c3ccc(Br)cc3)SC2=S)cc1`, for which, in data set [1], the IC50 is 12.1 µM. Moreover, in data set [2], the MIC came out at 4.04 µM (≈ 1.81 µg/mL).

In the case of `O=C(CN1C(=O)/C(=C\c2ccc(O)cc2)SC1=S)c1ccccc1`, in data set [1], the half-inhibitory concentration (IC50) worked out at 35.3 µM. Further, in data set [2], 33.1 µM (≈ 11.8 µg/mL) was the least that counted as inhibitory (MIC).

For `O=C(CN1C(=O)/C(=C\c2ccccc2Cl)SC1=S)c1ccccc1`, in data set [1], the IC50 amounted to 25.8 µM. In data set [2], this compound returned an MIC of 25.5 µM (≈ 9.53 µg/mL).

As to `O=C(CN1C(=O)/C(=C\c2cccc(Cl)c2)SC1=S)c1ccccc1`, in data set [1], the half-maximal inhibitory concentration (IC50) came out at 47.3 µM. In addition, the MIC in data set [2] stood at 40.9 µM (≈ 15.3 µg/mL).

As for `CN(C)c1ccc(/C=C2/SC(=S)N(CC(=O)c3ccccc3)C2=O)cc1`, the 50% inhibitory concentration (IC50) in data set [1] is 17.4 µM. In data set [2], this compound displayed an MIC of 12.6 µM (≈ 4.82 µg/mL).

Take `COc1ccc(C(=O)CN2C(=O)/C(=C\c3ccc(F)cc3)SC2=S)cc1`: in data set [1], the concentration for half-maximal inhibition (IC50) worked out at 20.1 µM. This compound also returned a minimum inhibitory concentration (MIC) in data set [2] of 17.8 µM (≈ 6.9 µg/mL).

As for `COc1cccc(/C=C2/SC(=S)N(CC(=O)c3ccccc3)C2=O)c1`, in data set [1], the concentration for half-maximal inhibition (IC50) was 22.6 µM. Also, it took 20.5 µM (≈ 7.57 µg/mL) to inhibit growth in data set [2] (MIC).

Turning to `Cc1ccc(/C=C2/SC(=S)N(CC(=O)c3ccccc3)C2=O)cc1`, the IC50 in data set [1] was 17.5 µM. The compound further registered an MIC in data set [2] of 15.1 µM (≈ 5.34 µg/mL).

Turning to `COc1ccc(C(=O)CN2C(=O)/C(=C\c3cccc(Cl)c3)SC2=S)cc1`, the minimal inhibitory concentration (MIC) against Pseudomonas aeruginosa is 5.05 µM (≈ 2.04 µg/mL); in the data set with Staphylococcus aureus [4], 3.88 µM (≈ 1.57 µg/mL); in data set [2], 2.02 µM (≈ 0.816 µg/mL); in the data set on Staphylococcus aureus [5], 2.16 µM (≈ 0.872 µg/mL). For the same compound, the MCC at 48 h in data set [3] was greater than 200 µM. The half-inhibitory concentration (IC50) in data set [1] was found to be 7.84 µM.

Turning to `COc1ccc(C(=O)CN2C(=O)/C(=C\c3cc(OC)c(OC)c(OC)c3)SC2=S)cc1`, the results for the IC50 (in data set [6]; in data set [1]; at DNA gyrase) were 900 µM, 2.55 µM and greater than 1000 µM, respectively. The minimum inhibitory concentration (MIC) against Pseudomonas aeruginosa amounted to 0.95 µM (≈ 0.437 µg/mL); in the data set with Staphylococcus aureus [4], 1.54 µM (≈ 0.708 µg/mL); in data set [2], 0.29 µM (≈ 0.133 µg/mL); against Staphylococcus aureus [5] it was 1.24 µM (≈ 0.57 µg/mL). In data set [3], the MCC at 48 h is greater than 200 µM.

As to `COc1ccc(C(=O)CN2C(=O)/C(=C\c3ccc(C)cc3)SC2=S)cc1`, the MIC against Pseudomonas aeruginosa turned out to be 8.12 µM (≈ 3.11 µg/mL); against Staphylococcus aureus [4], 10.2 µM (≈ 3.91 µg/mL); in data set [2], 0.49 µM (≈ 0.188 µg/mL); against Staphylococcus aureus [5], 6.15 µM (≈ 2.36 µg/mL). The MCC at 48 h in data set [3] amounted to 195 µM. Also, the IC50 in data set [1] amounted to 5.02 µM.

Regarding `COc1ccc(C(=O)CN2C(=O)/C(=C\c3ccc(Cl)cc3)SC2=S)cc1`, the IC50 in data set [1] was 16.5 µM. The compound also registered an MIC in data set [2] of 8.62 µM (≈ 3.48 µg/mL).

On to `CC(/C=C1\SC(=S)N(CC(=O)O)C1=O)=C\c1ccccc1`, for which the IC50 in data set [1] is greater than 200 µM. Also, the MIC in data set [2] was greater than 200 µM.

Regarding `NNC(=O)c1ccncc1` [ISONIAZID], the figures for the IC50 (in data set [6]; in data set [1]; on DNA gyrase) were greater than 1000 µM, 8.29 µM and greater than 1000 µM, respectively. For the same compound, the MIC in the data set with Pseudomonas aeruginosa amounted to 2.85 µM (≈ 0.391 µg/mL); in the data set with Staphylococcus aureus [4] it was 1.42 µM (≈ 0.195 µg/mL); in data set [2] it was 0.58 µM (≈ 0.0795 µg/mL); in the data set with Staphylococcus aureus [5], 1.26 µM (≈ 0.173 µg/mL). For the same compound, the MCC at 48 h in data set [3] turned out to be 120 µM.

In the case of `Oc1cc(Cl)ccc1Oc1ccc(Cl)cc1Cl` [TRICLOSAN], the results for the IC50 (in data set [6]; on DNA gyrase) were 850 µM and greater than 1000 µM, respectively. Also, the minimal inhibitory concentration (MIC) against Pseudomonas aeruginosa worked out at 1.25 µM (≈ 0.362 µg/mL); against Staphylococcus aureus [4], 0.68 µM (≈ 0.197 µg/mL); in data set [2], 8.65 µM (≈ 2.5 µg/mL); against Staphylococcus aureus [5], 0.39 µM (≈ 0.113 µg/mL). The MCC at 48 h in data set [3] was determined as 20.5 µM.
